# Test results published in ChEMBL document CHEMBL4706682, “Development of Novel Mitochondrial Pyruvate Carrier Inhibitors to Treat Hair Loss” (J Med Chem, 2021).
# The source made the active and inactive calls. Unless noted, the calls are words filed in the database; no cut-off is given here.
# System: MCF-10A
# Test: Toxicity in human MCF-10A cells assessed as reduction in cell viability incubated for 24 to 30 hrs
# Type: cell-based
# Conditions: time 24-30 hrs
row,Structure (SMILES),Activity
1,N#C/C(=C\c1cn(Cc2cc(C(F)(F)F)cc(C(F)(F)F)c2)c2ccccc12)C(N)=O,Toxic
2,N#C/C(=C\c1cn(Cc2cc(C(F)(F)F)cc(C(F)(F)F)c2)c2ccccc12)C(=O)N1CCOCC1,Toxic

# System: Mus musculus
# Test: Stimulation of hair growth in C57BL/6J mouse shaved at postnatal day 50 during telogen-phase of hair cycle at 20 uM dosed topically to shaved back skin every other day for 2 weeks
# Type: functional, organism-based
# Conditions: not given
# In short: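 Wild-type C57BL/6J mice were shaved at postnatal day 50. They were treated topically every other day with about 300 µl of compound at 20 µM, suspended in Transderma Plo Ultramax gel, for up to 3 weeks; vehicle served as control. Pigmentation and hair growth (anagen entry) were photographed weekly. Mice were housed under defined pathogen-free conditions.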
row,Structure (SMILES),Activity
1,N#C/C(=C\c1cn(-c2ccccc2)c2cccc(Cl)c12)C(=O)O,Active
2,N#C/C(=C\c1cn(Cc2cc(C(F)(F)F)cc(C(F)(F)F)c2)c2cccc(F)c12)C(=O)O,Active
3,N#C/C(=C\c1cn(Cc2cc(C(F)(F)F)cc(C(F)(F)F)c2)c2ccccc12)C(=O)O,Active
4,N#C/C(=C\c1cn(Cc2cc(C(F)(F)F)cc(C(F)(F)F)c2)c2cccc(Br)c12)C(=O)O,Active
5,N#C/C(=C\c1cn(Cc2cc(C(F)(F)F)cc(C(F)(F)F)c2)c2cccc(Cl)c12)C(=O)O,Active

# System: MCF-10A
# Test: Inhibition of MPC in human MCF-10A cells assessed as increase in cellular lactate production at 10 uM incubated for 24 to 30 hrs
# Type: cell-based
# Conditions: time 24-30 hrs
# In short: (§1)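 MCF10A cells were seeded in triplicate and treated the next day with analogue or an equal volume of DMSO for 24-30 h. Lactate in the culture medium was measured on a BioProfile Basic Analyzer. It was normalized to cell number and run time to give a rate (nmol lactate per million cells per hour), relative to DMSO. Statistics were one-way ANOVA with Dunnett's post-test against DMSO.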
row,Structure (SMILES),inhibition
1,N#C/C(=C\c1cn(Cc2ccccc2)c2ccccc12)C(=O)O,Active
2,COc1ccccc1-n1cc(/C=C(\C#N)C(=O)O)c2ccccc21,Active
3,N#C/C(=C\c1cn(Cc2cc(C(F)(F)F)cc(C(F)(F)F)c2)c2ncccc12)C(=O)O,Active
4,N#C/C(=C\c1cn(Cc2ccc(F)c(F)c2)c2cc(F)ccc12)C(=O)O,Active
5,N#C/C(=C\c1cn(Cc2ccc(F)cc2)c2ccccc12)C(=O)O,Active
6,N#C/C(=C\c1cn(Cc2cc(C(F)(F)F)cc(C(F)(F)F)c2)c2cc(OCc3ccccc3)ccc12)C(=O)O,inactive
7,N#C/C(=C\c1cn(Cc2cc(C(F)(F)F)cc(C(F)(F)F)c2)c2cccc(C(=O)O)c12)C(=O)O,inactive
8,N#C/C(=C\c1cn(Cc2cc(C(F)(F)F)cc(C(F)(F)F)c2)c2cccc(F)c12)C(=O)O,Active
9,N#C/C(=C\c1cn(Cc2cc(C(F)(F)F)cc(C(F)(F)F)c2)c2nccc(Cl)c12)C(=O)O,Active
10,N#C/C(=C\c1c[nH]c2ccccc12)C(=O)O,inactive
11,N#C/C(=C\c1ccc(O)cc1)C(=O)O,inactive
12,N#C/C(=C\c1ccccc1)C(=O)O,inactive
13,N#C/C(=C\c1ccc(F)c(C(F)(F)F)c1)C(=O)O,inactive
14,N#C/C(=C\c1cn(-c2ccccc2)c2ccccc12)C(=O)O,Active
15,CCOC(=O)/C(C#N)=C/c1cn(Cc2cc(C(F)(F)F)cc(C(F)(F)F)c2)c2cccc(F)c12,Active
16,CCOC(=O)/C(C#N)=C/c1cn(Cc2ccccc2)c2ccccc12,Active
17,CCOC(=O)/C(C#N)=C/c1cn(Cc2cc(F)cc(F)c2)c2ccccc12,Active
18,CCOC(=O)/C(C#N)=C/c1cn(Cc2cc(C(F)(F)F)cc(C(F)(F)F)c2)c2cccc(Br)c12,Active
19,N#C/C(=C\c1cc(C(F)(F)F)cc(C(F)(F)F)c1)C(=O)O,inactive
20,CCOC(=O)C(=Cc1cn(-c2ccccc2)c2ccccc12)C(=O)O (mixture of isomers),inactive
21,N#C/C(=C\c1ccccc1F)C(=O)O,inactive
22,CCOC(=O)/C(C#N)=C/c1c[nH]c2ccccc12,inactive

row,Structure (SMILES),inhibition
1,N#C/C(=C\c1cn(Cc2cc(C(F)(F)F)cc(C(F)(F)F)c2)c2cc(Cl)ccc12)C(=O)O,inactive
2,N#C/C(=C\c1cn(Cc2cc(C(F)(F)F)cc(C(F)(F)F)c2)c2c(F)cccc12)C(=O)O,Active
3,N#C/C(=C\c1cn(Cc2cc(C(F)(F)F)cc(C(F)(F)F)c2)c2cccc(C#N)c12)C(=O)O,Active
4,Cc1ccc(/C=C(\C#N)C(=O)O)cc1F,inactive
5,CCOP(=O)(OCC)/C(C#N)=C/c1cn(Cc2cc(C(F)(F)F)cc(C(F)(F)F)c2)c2ccccc12,Active
6,N#C/C(=C\c1cn(Cc2cc(C(F)(F)F)cc(C(F)(F)F)c2)c2ccccc12)C(=O)O,Active
7,N#C/C(=C\c1ccc(F)c(F)c1)C(=O)O,inactive
8,N#C/C(=C\c1cccc(C(F)(F)F)c1Cl)C(=O)O,inactive
9,N#C/C(=C\c1cn(Cc2cc(C(F)(F)F)cc(C(F)(F)F)c2)c2ccccc12)C(N)=O,Active
10,COc1cccc2c1c(/C=C(\C#N)C(=O)O)cn2Cc1cc(C(F)(F)F)cc(C(F)(F)F)c1,Active
11,N#C/C(=C\c1cn(Cc2cc(C(F)(F)F)cc(C(F)(F)F)c2)c2nccc(Br)c12)C(=O)O,Active
12,CCOC(=O)/C(C#N)=C/c1cn(Cc2cc(C(F)(F)F)cc(C(F)(F)F)c2)c2ncccc12,Active
13,N#C/C(=C\c1cn(Cc2cc(C(F)(F)F)cc(C(F)(F)F)c2)c2cccc(Br)c12)C(=O)O,Active
14,CCOC(=O)/C(C#N)=C/c1cn(Cc2ccc(F)cc2)c2ccccc12,Active
15,CCOC(=O)/C(C#N)=C/c1cn(Cc2ccc(F)c(F)c2)c2ccccc12,Active
16,CCOC(=O)/C(C#N)=C/c1cn(Cc2cc(C(F)(F)F)cc(C(F)(F)F)c2)c2ccccc12,Active
17,CCOP(=O)(OCC)/C(C#N)=C/c1cn(Cc2cc(C(F)(F)F)cc(C(F)(F)F)c2)c2ncccc12,Active
18,COC(=O)/C(C#N)=C/c1cn(Cc2cc(C(F)(F)F)cc(C(F)(F)F)c2)c2ccccc12,inactive
19,N#CC(Cc1cn(-c2ccccc2)c2ccccc12)C(=O)O (stereo unspecified),inactive
20,N#C/C(=C\c1cn(Cc2cc(C(F)(F)F)cc(C(F)(F)F)c2)c2cccc(Cl)c12)C(=O)O,Active
21,N#C/C(=C\c1cn(Cc2cc(C(F)(F)F)cc(C(F)(F)F)c2)c2ccccc12)C(=O)N1CCOCC1,Active
22,N#C/C(=C\c1cn(Cc2ccc(F)c(F)c2)c2ccccc12)C(=O)O,Active

row,Structure (SMILES),inhibition
1,CCOC(=O)/C(C#N)=C/c1cn(-c2ccccc2OC)c2ccccc12,Active
2,CCOC(=O)/C(C#N)=C/c1cn(C(=O)Cc2cc(C(F)(F)F)cc(C(F)(F)F)c2)c2ccccc12,inactive
3,N#C/C(=C\c1cn(Cc2cc(C(F)(F)F)cc(C(F)(F)F)c2)c2ccc(Cl)cc12)C(=O)O,inactive
4,N#C/C(=C\c1cn(Cc2cc(F)cc(F)c2)c2ccc(F)cc12)C(=O)O,Active
5,N#C/C(=C\c1ccc(C(F)(F)F)cc1)C(=O)O,inactive
6,N#C/C(=C\c1cn(Cc2cc(C(F)(F)F)cc(C(F)(F)F)c2)c2cccnc12)C(=O)O,Active
7,N#C/C(=C\c1cn(Cc2cc(C(F)(F)F)cc(C(F)(F)F)c2)c2cnccc12)C(=O)O,Active
8,N#C/C(=C\c1cn(Cc2cc(C(F)(F)F)cc(C(F)(F)F)c2)c2cccc(OCc3ccccc3)c12)C(=O)O,inactive
9,CCOC(=O)/C(C#N)=C/c1cn(-c2ccccc2)c2ccccc12,inactive
10,N#C/C(=C\c1cn(Cc2cc(C(F)(F)F)cc(C(F)(F)F)c2)c2c(Cl)cccc12)C(=O)O,inactive
11,N#C/C(=C\c1cn(Cc2cc(F)cc(F)c2)c2cc(F)ccc12)C(=O)O,Active
12,N#C/C(=C\c1ccc(F)cc1F)C(=O)O,inactive
13,COc1ccc(-n2cc(/C=C(\C#N)C(=O)O)c3ccccc32)cc1,Active
14,N#C/C(=C\c1cn(Cc2cc(C(F)(F)F)cc(C(F)(F)F)c2)c2ccccc12)P(=O)(O)O,inactive
15,N#C/C(=C\c1cn(Cc2cc(F)cc(F)c2)c2ccccc12)C(=O)O,Active
16,CC(C)(C)OC(=O)/C(C#N)=C/c1cn(Cc2cc(C(F)(F)F)cc(C(F)(F)F)c2)c2ccccc12,inactive
17,N#C/C(=C\c1cn(Cc2cc(C(F)(F)F)cc(C(F)(F)F)c2)c2c(OCc3ccccc3)cccc12)C(=O)O,Active
18,N#C/C(=C\c1ccc(F)cc1)C(=O)O,inactive
19,CCOC(=O)/C(C#N)=C/c1cn(-c2ccc(OC)cc2)c2ccccc12,Active
20,N#CC(C#N)=Cc1cn(-c2ccccc2)c2ccccc12,inactive
21,N#C/C(=C\c1cn(Cc2ccc(F)c(F)c2)c2ccc(F)cc12)C(=O)O,Active

# System: MCF-10A
# Test: Inhibition of MPC in human MCF-10A cells assessed as increase in cellular lactate production incubated for 24 to 30 hrs
# Type: cell-based
# Conditions: time 24-30 hrs
# In short: as §1
row,Structure (SMILES),inhibition
1,N#C/C(=C\c1cn(-c2ccccc2)c2ccccc12)C(=O)O,Dose-dependent effect

# System: MCF-10A
# Test: (§2) Inhibition of MPC in human MCF-10A cells assessed as reduction in oxygen consumption rate using pyruvate and malate and ADP
# Type: cell-based
# Conditions: not given
# In short: (§3)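 A Seahorse XF Analyzer measured the respiration of permeabilized MCF10A cells, with 5 mM pyruvate and 0.5 mM malate as substrates plus ADP (state 3). Cells received half-log doses from 3 nM to 10 µM. OCR (fmol O2 per cell per min) was measured in duplicate and normalized to cell number. IC50 was fitted from the dose-response.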
row,Structure (SMILES),inhibition
1,N#C/C(=C\c1cn(Cc2cc(C(F)(F)F)cc(C(F)(F)F)c2)c2ncccc12)C(=O)O,Active

# System: not listed separately
# Test: as §2
# Type: cell-based
# Conditions: not given
# In short: as §3
row,Structure (SMILES),IC50 [nM]
1,N#C/C(=C\c1cn(Cc2cc(C(F)(F)F)cc(C(F)(F)F)c2)c2ncccc12)C(=O)O,42.8
2,N#C/C(=C\c1cn(Cc2cc(C(F)(F)F)cc(C(F)(F)F)c2)c2ccccc12)C(=O)O,16.6
